# Experimental data as given in ChEMBL document CHEMBL4513216, “Probing the Open Global Health Chemical Diversity Library for Multistage-Active Starting Points for Next-Generation Antimalarials” (ACS Infect Dis, 2020).
# Experiment: Toxicity liver stage against HepG2, at 10uM
# Assay type: cell-based
# Design: test concentration 10 uM, cell line HepG2-A16-CD81EGFP
# Details: human, HepG2-A16-CD81EGFP cells; read-out: INHIBITION
# Procedure, shortened: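 Uninfected HepG2-A16-CD81EGFP cells, 3 × 10^3 per well, 1536-well, plated on prespotted compound at 10 μM final, parasite-free screening media added to match infected plates; puromycin 10 μM positive, DMSO 0.5% negative; run in parallel with 48 h PbLuc assay at 37 °C, 5% CO2; viability by CellTiter-Glo luminescence, normalized to controls.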
row,SMILES,cytotoxicity at 10 µM [%]
1,CCN(Cc1noc(CC(C)C)n1)Cc1ncccc1C(=O)O,-37.2
2,COCCNS(=O)(=O)c1cccc2c1CN(C(=O)c1cnccn1)CC2,-0.432
3,CCN1CC(C(=O)NC(C)(C)C(=O)OC)CC1=O (stereo unspecified),-143
4,CCCn1ccnc1CN1CCC(Oc2cccc(F)c2)(C(=O)O)CC1,1
5,Cn1cc(C[C@H]2[C@H](O)CCN2C(=O)c2ccsc2)cn1,-72.6
6,Cc1oc(-c2ccsc2)nc1CN1CCCC(c2ccnn2C)C1 (stereo unspecified),10.7
7,CN(C)S(=O)(=O)N1CCCC1CC(=O)c1cccs1 (stereo unspecified),-9.44
8,CN(C)CC(=O)N1CCC2(CC1)COc1ccccc1S(=O)(=O)N(C)C2,0.0039
9,CC(C)NC(=O)C(C(C)C)n1cnc2cc(F)c(F)cc21 (stereo unspecified),12.5
10,Cc1cc(C2CCC2)nc(N2CCC3(CC2)OCCCC3O)n1 (stereo unspecified),4.28
11,CCCc1n[nH]cc1C(=O)NCC1COc2cc(OC)ccc2C1 (stereo unspecified),-0.506
12,CC(C)COCC(NC(=O)c1cc[nH]n1)c1ccco1 (stereo unspecified),-4.72
13,Cc1ccc(S(=O)(=O)Cc2nnc(C)n2C)cc1,-2.92
14,c1ccc(COC2C[C@@H]3CN(Cc4cccnc4)C[C@@H]3C2)cc1 (stereo partly specified),2.92
15,COc1cnc(C2(O)CCN(C(=O)c3ccccn3)CC2)c(OC)n1,-8.99
16,CCOc1ccccc1-n1c(-c2cn(CC)nc2C)n[nH]c1=O,2.81
17,COc1ccc2c(c1)nc1n2[C@@H](CN(C2CCC2)C2CCC2)COC1,5.96
18,O=C(Nc1cccc(OCC(F)F)n1)c1ccncc1,-6.02
19,COc1ccc2c(c1)CC(NCCCn1nc(C)nc1C)CC2 (stereo unspecified),-3.27
20,Cc1nc(N)sc1C(=O)N1Cc2ccccc2OC2(CCOCC2)C1,-24.6
21,CCCNC1(c2ccc(Cl)cc2)CCOCC1,-0.0529
22,CCN(CC)C(=O)CN1CCC2(C=Cc3cc(Cl)c(C)cc3O2)CC1,-3.02
23,O=C(O)[C@@H]1CN(C(=O)c2ccc3nccnc3c2)C[C@H]1c1ccncc1,-11.3

row,SMILES,cytotoxicity at 10 µM [%]
1,O=C(CNc1ccc(F)cc1OCC(F)(F)F)NCC(F)(F)F,3.87
2,c1cnc(N2CCC(c3n[nH]c4ncccc34)C2)nc1 (stereo unspecified),-4.47
3,COc1ccccc1C(O)CNC(=O)Nc1ccccn1 (stereo unspecified),-11.9
4,Cc1cccnc1N1CCN(C(=O)C(C)n2ccnc2C(C)C)CC1 (stereo unspecified),-10.3
5,CCOC(=O)Cn1c(=O)c(OCC)nc2cnccc21,4.25
6,COc1cc(-c2nc(C3CC3)nn2-c2ccnc(C)c2)nc(OC)n1,2.64
7,OCCC1CN(c2ncnc3[nH]cnc23)CCN1Cc1cccs1 (stereo unspecified),12.8
8,CC(C)(C)c1cnc(CN2CCC(NC(=O)C3CCOCC3)CC2)o1,-11.9
9,Cn1cc(C(=O)N2CCO[C@@H]3CN(C4CCC4)C[C@@H]3C2)cn1,8.55
10,CNc1oc(-c2cc(S(=O)(=O)N3CCCCCC3)c(C)o2)nc1C#N,-5.28
11,Cc1ccc(NC2CCN(C(=O)CCCc3ccccn3)CC2)nn1,16.4
12,Cn1ccc(C(=O)N2CCCC2c2ccc3c(c2)OCCO3)cc1=O (stereo unspecified),12.3
13,CC(NC(=O)c1nc(=O)[nH][nH]1)c1ccc(OCC2CC2)c(F)c1 (stereo unspecified),-5.75
14,Clc1ccccc1C1(c2ccnc(C3CCCC3)n2)CCNCC1,18.2
15,O[C@@H]1C[C@@H](c2nc(-c3ccccc3)no2)N(CC2CCCCC2)C1,-2.74
16,CCCc1noc(CN2CCCC2c2ccsc2)n1 (stereo unspecified),-18.8
17,CN1C(=O)CC[C@@H]2[C@H]1CCN2S(=O)(=O)Cc1ccccc1,-5.73
18,CCCC(=O)NCCCn1ncc2c(C)cccc21,8.6
19,CC(C)CC1SCC(=O)Nc2c1cnn2C(C)C (stereo unspecified),1.11
20,CCn1nc(CC(C)C)cc1C(=O)N1CC(N2CCCCC2C)C1 (stereo unspecified),-12.4
21,COCc1noc(-c2nn(-c3ccc(F)c(F)c3)c3c2CCC3)n1,-2.75
22,CS(=O)(=O)NC(=O)c1ccn(-c2cccc(Br)c2)n1,-3.64
23,CCNC(=O)[C@@H]1C[C@@H](N)CN1C(=O)C1(c2ccc(OC)cc2)CCCC1,3.95

row,SMILES,cytotoxicity at 10 µM [%]
1,CCC(NC(=O)c1ccc(COC)o1)c1nc(C(F)(F)F)cs1 (stereo unspecified),2.91
2,COc1ccc(C2CNCCN2C(=O)c2nccc3ccccc23)cc1 (stereo unspecified),4.1
3,COc1ccc(C)cc1CN(CC(N)=O)C(C)C,-0.846
4,O=C(c1cscn1)N1CCc2ncc(CN3CCCC3)n2CC1,-111
5,Cn1ccnc1CN1CCN(CCOc2cccc(C#N)c2)CC1,-18
6,CSc1nc2cc(C)n(CC(=O)N3CCCC3)c2c(=O)n1CC(C)C,3.64
7,CCn1cc(NC(=O)C2CCN(CC(=O)NC3CCCC3)CC2)cn1,-6.52
8,CCn1ccnc1CN(C)c1nc(-c2ccc(Cl)cc2)nc2c1CNC2,-12.7
9,Cn1ccnc1CN1CCOC(Cc2ccccc2)C1 (stereo unspecified),-0.479
10,O=S(=O)(NCC1OCCc2cn(CC3CCOCC3)nc21)C1CC1 (stereo unspecified),11.2
11,CCCOc1cccc(NC(=O)NC2CCc3nc(C)nn3C2)c1 (stereo unspecified),-1.65
12,Cc1ccc(C(=O)N(Cc2cccnc2)C[C@@H]2CCC(=O)N2)s1,-77.9
13,Cc1cccc(CN2Cc3[nH]nc(COCC4CC4)c3C2)n1,3.79
14,Cn1ccc(C(=O)N2CCCC(c3cc(O)n(C)n3)C2)n1 (stereo unspecified),-13.7
15,O=C(Nc1ccc(I)cc1C(=O)NCCN1CCOCC1)c1cccs1,-5.09
16,O=c1[nH]nc2c(N3CCOCC3)nccn12,9.73
17,COCCc1noc(CN2CCOC(Cn3cc(C)cn3)C2)n1 (stereo unspecified),-4.18
18,Cc1cc(Cl)c2c(c1)C1(NC(=O)c3cccnc3N1)C(=O)N2 (stereo unspecified),4.97
19,O=C(C(c1ccccc1)S(=O)(=O)c1ccccn1)N1CCCC1 (stereo unspecified),7.27
20,CC(C)n1ncc2cc(NC(=O)N3CCC(CO)CC3)cnc21,-14.5
21,NC(=O)c1ccc(CN2CCCC(O)C2)cc1 (stereo unspecified),0.459
22,CCCS(=O)(=O)N1CCC2(CN(c3cnn(C)c3)C(=O)CN2C)C1 (stereo unspecified),-10.7
23,Cc1nc(Nc2nncs2)cc(C2CNC2)n1,5.88

row,SMILES,cytotoxicity at 10 µM [%]
1,COCCNC(=O)C[C@@H]1COC[C@H]2CN(C(=O)c3cnccn3)C[C@@H]12,-12.2
2,CCC(NC(=O)C1CCN(S(C)(=O)=O)CC1)c1ccc(OC)c(OC)c1 (stereo unspecified),-6.69
3,Cc1cc2c(cc1Cl)C=CC1(CCN(CC(=O)N3CCOCC3)CC1)O2,-1.7
4,Cc1ncsc1C(=O)N(C)Cc1ccncc1,-0.524
5,O=C(NCc1cccc(N2CCCCC2=O)c1)[C@@H](O)c1ccccc1,-8.31
6,O=C(c1ncncc1Cl)N1CCC2(CCCC2)CC1,1.06
7,Cc1ccc2c(c1)C(N(C)C)CC21CCN(CCO)CC1 (stereo unspecified),3.62
8,Fc1cnc(N2CCOCC3(CCCN(c4nncs4)C3)C2)nc1 (stereo unspecified),2.01
9,Cc1nn(C)c(N(C)C)c1CNC1CCOc2c(F)cccc21 (stereo unspecified),-13.9
10,COC(=O)N1CCCC(C(=O)NCCc2c[nH]c3cc(C)ccc23)C1 (stereo unspecified),-5.95
11,N#Cc1ccc(OC2CCN(C(=O)COCC3CCCO3)CC2)cc1 (stereo unspecified),12.9
12,CCc1cc2c(N3CCCC(c4ccn[nH]4)C3)ncnc2s1 (stereo unspecified),15.7
13,Cc1nccn1-c1ccc(C(C)NCc2ncc[nH]2)cc1 (stereo unspecified),1.91
14,CN(C)S(=O)(=O)NCc1cccnc1Oc1ccccc1F,1.81
15,Cc1cc(C[C@@H]2CCC[C@H]2NCc2ccccc2C(F)(F)F)on1,2.8
16,CS(=O)(=O)N1CCN(C(=O)c2cc(-c3ccco3)cs2)CC1,4.73
17,COc1cccn(Cc2nnc(-c3cccc(F)c3)o2)c1=O,2
18,CN(C)CCCNC(=O)c1cc(Cl)ccc1Cl,-6.56
19,Cc1nccn1C1CCCN(C(=O)COC2CCCC2)C1 (stereo unspecified),-10.5
20,CN1CCN(C(=O)c2n[nH]c3c2CN(C2CCOCC2)CC3)CC1,3.41
21,NC(=O)C(NC(=O)CSCc1ccc(Cl)s1)c1ccccc1 (stereo unspecified),9.12
22,O=C1NC(c2cnc(C3CCC3)s2)Nc2ccccc21 (stereo unspecified),-3.95
23,O=C(NC1CCN(CC2CC2)C1)N1CCC(OC2CCCCC2)CC1 (stereo unspecified),4.75

row,SMILES,cytotoxicity at 10 µM [%]
1,Cc1cnn(CC2CCCN2Cc2noc(C3CC3)n2)c1 (stereo unspecified),-17.3
2,Cc1noc([C@]23COC[C@H]2CN(Cc2cc(C)on2)C3)n1,0.841
3,CCOCC(=O)N1Cc2nccn2CC(CN(C)C)C1 (stereo unspecified),-124
4,CN1CCN(C(=O)NC2CCCC2)Cc2cccnc21,-0.123
5,CCOCCN1CCN(Cc2nnc(C3CC3)o2)CC1C (stereo unspecified),12.9
6,CN1CCCN(C(=O)c2nc3c(s2)CCCN3CC2CC2)CC1,10
7,Cc1cc(=O)[nH]c(=O)n1-c1cccc(Cl)c1Cl,-3.57
8,CCOc1ccccc1CNS(=O)(=O)c1ccc2c(c1)CCCC(=O)N2,7.89
9,Cc1oc(C(=O)O)cc1S(=O)(=O)Nc1cccc(-c2nccs2)c1,-1.01
10,O=C1CN(C(=O)c2nnn(-c3ccc(C(F)(F)F)cc3)n2)CCN1,-2.77
11,CCNc1cc2c(nn1)CCN(C(=O)C1COc3ccccc3O1)C2 (stereo unspecified),-6.34
12,CCOc1cc(C(=O)N2CCOCC2)cc2occc12,-4.92
13,COc1ccc(CNCC2CNc3ccnn3C2)cn1 (stereo unspecified),-3.84
14,CCc1cccc(N2CCC(NC(=O)c3ccc(=O)[nH]n3)CC2)c1,5.8
15,CCc1noc(C(C)N2CCC(C(=O)Nc3cnn(CC)c3)CC2)n1 (stereo unspecified),2.21
16,CN(C)C(=O)N[C@H]1CN(Cc2ccc3c(c2)OCO3)[C@@H]2CCCO[C@H]12,4.32
17,COc1ccccc1CN(Cc1cccnc1)CC1CCCO1 (stereo unspecified),1.03
18,Cc1cc(C(=O)N2CCCC2Cn2nc(C)cc2C)on1 (stereo unspecified),-8.21
19,COc1ccc2c(c1)CN(C)C(=O)CCN2CC(O)C(C)(C)C (stereo unspecified),4.17
